How the values were obtained:
CCRF-CEM = experiment: Growth inhibition of human CCRF-CEM cells after 48 hrs by SRB assay; format: functional
Outline: (§1)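 NCI 60-panel five-dose assay at 0.01, 0.1, 1, 10 and 100 μM. Cells in RPMI 1640 with 5% FBS and 2 mM L-glutamine, preincubated 24 h, with time-zero plates TCA-fixed. Drug exposure 48 h at 37 °C. Read by SRB staining at 515 nm. GI50 is the concentration where [(Ti−Tz)/(C−Tz)]×100 = 50, taken from log concentration versus % growth curves.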

EKVX [1] = experiment: Growth inhibition of human EKVX cells after 48 hrs by SRB assay; format: functional; outline: as §1
NCI-H23 = experiment: Growth inhibition of human NCI-H23 cells after 48 hrs by SRB assay; format: functional; conditions: NCI-H23, 48 h; outline: as §1
SF-268 = experiment: Growth inhibition of human SF268 cells after 48 hrs by SRB assay; format: functional; conditions: SF-268, 48 h; outline: as §1
SF-295 = experiment: Growth inhibition of human SF295 cells after 48 hrs by SRB assay; format: functional; conditions: SF-295, 48 h; outline: as §1
SNB-19 [2] = experiment: Growth inhibition of human SNB19 cells after 48 hrs by SRB assay; format: functional; conditions: SNB-19, 48 h
Outline: (§2)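 NCI-60 panel cells grown in RPMI 1640 with 5% FBS and 2 mM L-glutamine, then seeded at 5000–40,000 cells/well by doubling time and preincubated for 24 h. Compound in DMSO was tested either at 10^-5 M alone or at 0.01–100 μM in five doses, for 48 h at 37 °C. Cells were fixed with cold TCA (10% final), stained with SRB, and read at 515 nm. GI50 was taken from % growth relative to time-zero and control wells.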

SNB-75 = experiment: Growth inhibition of human SNB75 cells after 48 hrs by SRB assay; format: functional; conditions: SNB-75, 48 h; outline: as §2
Malme-3M [3] = experiment: Growth inhibition of human MALME-3M cells after 48 hrs by SRB assay; format: functional; outline: as §1
M14 = experiment: Growth inhibition of human M14 cells after 48 hrs by SRB assay; format: functional; conditions: M14, 48 h; outline: as §1
SK-MEL-28 [4] = experiment: Growth inhibition of human SK-MEL-28 cells after 48 hrs by SRB assay; format: functional; conditions: SK-MEL-28, 48 h; outline: as §2
OVCAR-3 [5] = experiment: Growth inhibition of human OVCAR3 cells after 48 hrs by SRB assay; format: functional; conditions: OVCAR-3, 48 h; outline: as §1
OVCAR-5 = experiment: Growth inhibition of human OVCAR5 cells after 48 hrs by SRB assay; format: functional; conditions: OVCAR-5, 48 h; outline: as §1
A498 = experiment: Growth inhibition of human A498 cells after 48 hrs by SRB assay; format: functional; conditions: A498, 48 h; outline: as §1
RXF 393 [6] = experiment: Growth inhibition of human RXF393 cells after 48 hrs by SRB assay; format: functional; conditions: RXF 393, 48 h; outline: as §1
DU-145 = experiment: Growth inhibition of human DU145 cells after 48 hrs by SRB assay; format: functional; conditions: DU-145, 48 h; outline: as §1
MDA-MB-231 = experiment: Growth inhibition of human MDA-MB-231 cells after 48 hrs by SRB assay; format: functional; conditions: MDA-MB-231, 48 h; outline: as §1
MDA-MB-468 = experiment: Growth inhibition of human MDA-MB-468 cells after 48 hrs by SRB assay; format: functional; conditions: MDA-MB-468, 48 h; outline: as §1
EKVX [7] = experiment: Cytotoxicity against human EKVX cells after 48 hrs by SRB assay; format: cell-based
Outline: (§3)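 NCI-60 five-dose screen in RPMI 1640 with 5% FBS and 2 mM L-glutamine; 5000–40,000 cells/well, 24 h pre-incubation. DMSO stocks diluted to 0.01, 0.1, 1, 10 and 100 μM final; 48 h at 37 °C, 5% CO2. Fixed with TCA (10% final adherent, 16% suspension), stained with 0.4% SRB, A515. GI50, TGI and LC50 taken from time-zero, control and test absorbances.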

A549 = experiment: Cytotoxicity against human A549 cells after 48 hrs by SRB assay; format: cell-based; conditions: a549, 48 h; outline: as §3
MOLT-4 = experiment: Cytotoxicity against human MOLT4 cells after 48 hrs by SRB assay; format: cell-based; conditions: molt-4, 48 h; outline: as §3
[8] = Cytotoxicity against human […] cells after 48 hrs by SRB assay; format: cell-based; outline: as §3
NCI-H522 = experiment: Cytotoxicity against human NCI-H522 cells after 48 hrs by SRB assay; format: cell-based; conditions: nci-h522, 48 h; outline: as §3
HT-29 = experiment: Cytotoxicity against human HT-29 cells after 48 hrs by SRB assay; format: cell-based; conditions: ht-29, 48 h; outline: as §3
SNB-19 [9] = experiment: Cytotoxicity against human SNB19 cells after 48 hrs by SRB assay; format: cell-based; conditions: snb-19, 48 h
Outline: (§4)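 NCI-60 five-dose screen. Cells grown in RPMI 1640 with 5% FBS and 2 mM L-glutamine and pre-incubated 24 h; a time-zero plate is TCA-fixed. Drug added at 0.01, 0.1, 1, 10 and 100 µM (DMSO stock) for 48 h at 37 °C, 5% CO2. Fixed with cold TCA (10% final for adherent, 16% for suspension cells), stained with 0.4% SRB, A515. GI50, TGI and LC50 taken from dose-response curves.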

Malme-3M [10] = experiment: Cytotoxicity against human MALME-3M cells after 48 hrs by SRB assay; format: cell-based; outline: as §3
SK-MEL-28 [11] = experiment: Cytotoxicity against human SK-MEL-28 cells after 48 hrs by SRB assay; format: cell-based; conditions: sk-mel-28, 48 h; outline: as §3
UACC-257 = experiment: Cytotoxicity against human UACC257 cells after 48 hrs by SRB assay; format: cell-based; conditions: uacc-257, 48 h; outline: as §4
OVCAR-3 [12] = experiment: Cytotoxicity against human OVCAR3 cells after 48 hrs by SRB assay; format: cell-based; conditions: ovcar-3, 48 h; outline: as §3
OVCAR-4 = experiment: Cytotoxicity against human OVCAR4 cells after 48 hrs by SRB assay; format: cell-based; conditions: ovcar-4, 48 h; outline: as §3
NCI/ADR-RES = experiment: Cytotoxicity against human NCI/ADR-RES cells after 48 hrs by SRB assay; format: cell-based; outline: as §3
CAKI-1 = experiment: Cytotoxicity against human Caki1 cells after 48 hrs by SRB assay; format: cell-based; conditions: caki-1, 48 h; outline: as §3
RXF 393 [13] = experiment: Cytotoxicity against human RXF393 cells after 48 hrs by SRB assay; format: cell-based; conditions: rxf 393, 48 h; outline: as §3
UO-31 = experiment: Cytotoxicity against human UO31 cells after 48 hrs by SRB assay; format: cell-based; conditions: uo-31, 48 h; outline: as §4
PC-3 = experiment: Cytotoxicity against human PC3 cells after 48 hrs by SRB assay; format: cell-based; conditions: pc-3, 48 h; outline: as §3
MCF7 = experiment: Cytotoxicity against human MCF7 cells after 48 hrs by SRB assay; format: cell-based; conditions: mcf7, 48 h; outline: as §3

## O=c1c2ccccc2nc(-c2ccco2)n1/N=C/c1ccccc1Cl
CCRF-CEM
  GI50: 11.8 µM
  TGI: > 100 µM
EKVX [1]
  GI50: 7.23 µM
  TGI: > 100 µM
NCI-H23
  GI50: 7.87 µM
  TGI: > 100 µM
SF-268
  GI50: 6.84 µM
  TGI: > 100 µM
SF-295
  GI50: 3.26 µM
  TGI: > 100 µM
SNB-19 [2]
  GI50: 6.34 µM
  TGI: 12.8 µM
SNB-75
  GI50: 4.1 µM
  TGI: 7.51 µM
Malme-3M [3]
  GI50: 7.23 µM
  TGI: > 100 µM
M14
  GI50: 10.8 µM
  TGI: > 100 µM
SK-MEL-28 [4]
  GI50: 4.45 µM
  TGI: 18.6 µM
OVCAR-3 [5]
  GI50: 4.12 µM
  TGI: 6.87 µM
OVCAR-5
  GI50: 5.12 µM
  TGI: > 100 µM
A498
  GI50: 5.76 µM
  TGI: 16.7 µM
RXF 393 [6]
  GI50: 11.6 µM
  TGI: 42.6 µM
DU-145
  GI50: 4.38 µM
  TGI: > 100 µM
MDA-MB-231
  GI50: 3.13 µM
  TGI: 7.84 µM
MDA-MB-468
  GI50: 9.96 µM
  TGI: > 100 µM
EKVX [7]
  LC50: > 100 µM
A549
  LC50: > 100 µM
MOLT-4
  LC50: > 100 µM
[8]
  LC50: > 100 µM
NCI-H522
  LC50: 82.9 µM
HT-29
  LC50: > 100 µM
SNB-19 [9]
  LC50: > 100 µM
Malme-3M [10]
  LC50: > 100 µM
SK-MEL-28 [11]
  LC50: > 100 µM
UACC-257
  LC50: > 100 µM
OVCAR-3 [12]
  LC50: > 100 µM
OVCAR-4
  LC50: > 100 µM
NCI/ADR-RES
  LC50: 52.7 µM
CAKI-1
  LC50: > 100 µM
RXF 393 [13]
  LC50: > 100 µM
UO-31
  LC50: > 100 µM
PC-3
  LC50: > 100 µM
MCF7
  LC50: > 100 µM

Source: ChEMBL document CHEMBL1781959, “Synthesis and in vitro antitumor activity of substituted quinazoline and quinoxaline derivatives: search for anticancer agent” (Eur J Med Chem, 2011)
